# Screening data deposited in PubChem BioAssay by The Scripps Research Institute Molecular Screening Center.
# Most compounds without a hit are left out; they make up all but 4% or so of the library.
# OX1R antag-1: antagonists of human orexin 1 receptor (OX1R); inhibition, % at 6.6 µM; 330,000 compounds, 1.8% hits; O43613; OX1R-expressing cells, FRET antagonist read-out; in the data active means inhibition mostly above about 38%, no sharp cut-off; inactive means mostly below about 40%;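 further: 0% = agonist challenge alone and 100% = reference antagonist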
# OX1R antag-2: antagonists of human orexin 1 receptor. AID 434989. inhibition, % at 5 µM. O43613. CHO/OX1R cells, Fluo-8 calcium fluorescence, orexin A. 330,000 compounds, 0.43% hits;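 active means inhibition above its plate's threshold, mean inhibition of all tested compounds on the plate plus 3 SD, cut at about 37% in these data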;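 further: 0% = orexin A challenge wells and 100% = SB-334867-A antagonist wells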
# TAAR1 antag: antagonists of human TAAR1; Q96RJ0; CHO RD-HGA16 TAAR1, Fluo-8 calcium fluorescence, antagonist; inhibition, % at 3 µM; 360,000 compounds, 1.5% hits;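 active means inhibition above a per-plate cutoff, the mean inhibition of test compounds on that plate plus 3 SD, cut at about 49% in these data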;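 further: 0% = DMSO plus EC80 beta-PEA response and 100% = DMSO alone without agonist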
# Target sequence (Q96RJ0 whole entry, looked up): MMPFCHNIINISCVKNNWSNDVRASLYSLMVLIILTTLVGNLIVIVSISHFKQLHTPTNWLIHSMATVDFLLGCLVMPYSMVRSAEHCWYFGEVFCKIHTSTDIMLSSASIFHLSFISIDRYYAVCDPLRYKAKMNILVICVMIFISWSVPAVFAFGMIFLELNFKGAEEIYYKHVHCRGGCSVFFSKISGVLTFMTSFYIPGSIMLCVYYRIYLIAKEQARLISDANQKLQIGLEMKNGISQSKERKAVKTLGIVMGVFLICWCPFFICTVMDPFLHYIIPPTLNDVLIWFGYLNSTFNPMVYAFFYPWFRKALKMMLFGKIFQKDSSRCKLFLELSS
#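 Test system: hTAAR1-expressing CHO RD-HGA16 cells, Gα16-coupled; Probe or stimulus: EC80 β-phenethylamine stimulus; Compound dosing: single nominal final test compound concentration of 3 µM; Timing: 140 s kinetic read after compound, 140 s after agonist; Signal: Fluo-8 calcium-sensitive fluorescence; Measure: % inhibition of agonist calcium response; Controls: DMSO and EC80 PEA controls.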
# CHO parental Ca: counter-screen for OX1R antagonists: effect in parental CHO cells; parental CHO-K1, ATP-induced calcium, Fluo-8 fluorescence; 330,000 compounds, 0.63% hits; AID 463079; inhibition, % at 5.6 µM;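 active means inhibition above that plate's mean sample inhibition plus 3 SD, cut at about 26% in these data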;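 further: 0% = ATP-challenged DMSO wells and 100% = DMSO wells without ATP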
#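 Test system: untransfected parental CHO cell line; also added: ATP stimulus; dosing: 5.6 µM, single dose; signal: calcium-sensitive Fluo-8 fluorescence; measure: percent inhibition of ATP-evoked calcium rise, normalized to controls; benchmarks: low control ATP plus DMSO, high control DMSO only; replication: one well per compound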
# TAAR1 agonist: human TAAR1 agonism; CHO RD-HGA16 TAAR1, Fluo-8 calcium fluorescence; vehicle wells 0%, saturating PEA agonist 100%; activation, % at 3 µM; 360,000 compounds, 0.99% hits; AID 624467;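 active means activation above the mean activation of all test compounds in the run plus 3 SD, cut at about 38% in these data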
#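 Repeats: no replicates (n 1) | Material: CHO-derived RD-HGA16 cells with stable Gα16 and human TAAR1 | Technique: Kinetic Fluo-8 calcium fluorescence | Schedule: 17-24 h seeding, 75 min 37 °C dye, 30 min RT | Evaluation: % activation from peak over basal fluorescence ratio, DMSO-to-PEA scaled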
# OX1R Fluo8 conf: OX1R (human) antagonism, confirmed | CHO/OX1R cells, orexin A calcium Fluo-8 fluorescence | shares compounds with OX1R antag-2 | 1,100 compounds, 38% hits | inhibition, % at 5 µM; in the data active means inhibition above about 29%;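 further: 0% = agonist challenge alone and 100% = reference antagonist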
# CHO Ca triplic: counter-screen: parental CHO calcium response change, triplicate; inhibition, % at 5.6 µM; shares compounds with OX1R antag-2; parental CHO-K1, ATP-induced calcium, Fluo-8 fluorescence; AID 492965; 1,100 compounds, 9.3% hits;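 active means inhibition above a per-plate limit, the mean inhibition of that plate's test compounds plus 3 SD, cut at about 25% in these data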;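 further: 0% = ATP challenge with DMSO and 100% = DMSO without ATP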
# OX1R HTRF confirm: confirmation of human orexin 1 receptor antagonists, HTRF format | 1,800 compounds, 49% hits | OX1R-expressing cells, HTRF antagonist assay | shares compounds with OX1R antag-1 | inhibition, % at 6.6 µM; in the data active means inhibition above about 55%;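 further: CHO cells expressing OX1R stimulated with orexin A at about EC80; 0% = agonist challenge alone and 100% = reference antagonist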
# CHO-K1 HTRF: signal in parental CHO-K1 cells, OX1R antagonist counter-screen | HTRF counterscreen | 1,800 compounds, 48% hits | shares compounds with OX1R antag-1 | inhibition, % at 6.6 µM; in the data active means inhibition above about 17%;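 further: 0% = agonist challenge with vehicle and 100% = vehicle alone without agonist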
# * marks the source's active call; other numbers are inactive results; · = no result given.
SMILES,OX1R antag-1,OX1R antag-2,TAAR1 antag,CHO parental Ca,TAAR1 agonist,OX1R Fluo8 conf,CHO Ca triplic,OX1R HTRF confirm,CHO-K1 HTRF
COC(=O)C1=C(C)N(Cc2ccccc2)C(=NCc2ccccc2)N[C@H]1c1cccc(F)c1,22,29,22,14,15,33*,7,·,·
CCCCN(C(=O)CSc1ncnc2sccc12)c1c(N)n(Cc2ccccc2)c(=O)[nH]c1=O,22,-18,-6,-18,5,·,·,·,·
O=C(CN1C(=O)NC(c2ccccc2)(c2ccccc2)C1=O)NCCc1ccc(F)cc1,69*,36,42,-17,15,31*,1,56*,-1
C=CCNc1cccc2c1S(=O)(=O)N[C@@H](C)CO2,·,·,-30,·,1,·,·,·,·
CCN(C(=O)COC(=O)CCS(=O)(=O)c1ccc(C)cc1)C1CCS(=O)(=O)C1 (stereo not drawn),21,-2,-14,-2,0,·,·,·,·
COc1ccc(CN(CC(O)COCc2ccccc2)S(=O)(=O)c2ccccc2Br)cc1OC (stereo not drawn),46*,55*,31,-11,1,21,-16,68*,-2
CN(C)c1cccc(NC(=O)c2ccco2)c1,6,-15,9,-13,-1,·,·,·,·
Cc1sc(NC(=O)Cn2[nH]c(=O)c3ccccc3c2=O)nc1-c1ccccc1,74*,39*,17,-10,0,43*,-4,76*,0
O=[N+]([O-])c1ccc(O)c(/C=N/Nc2ccccc2Cl)c1,81*,35,-8,18,11,37*,14,84*,11
COc1ccccc1CCn1cnc(Cc2cccc(F)c2)c1C(C)C,·,·,42,·,37,·,·,·,·
Cc1ccccc1N(CC(=O)NC1CCCC1)C(=O)c1oc(C(C)(C)C)cc1C,93*,38,·,-21,·,57*,-9,86*,2
Cc1cc(N/N=C/c2ccccc2O)nc(-c2ccccc2O)n1,90*,54*,37,25,16,9,1,22,5
N#CCOC(=O)C1CCN(S(=O)(=O)c2ccc3c(c2)OCCO3)CC1,7,-4,-5,23,2,·,·,·,·
CCOC(=O)C1=C(C)N(CCCC(=O)O)C(=O)NC1c1ccccc1Cl (stereo not drawn),13,-12,10,-4,2,·,·,·,·
CCN(C(=O)C(C)OC(=O)CCCNC(=O)c1ccc(Cl)cc1)c1ccccc1 (stereo not drawn),7,-27,2,-16,1,·,·,·,·
CCOCCCNC(=O)c1cc(-c2ccc(Br)s2)nc2ccccc12,-2,-29,2,-21,0,·,·,·,·
CN1CCS/C1=C/C=C1\SC(=S)N(CC(=O)O)C1=O,104*,26,40,20,33,13,19,64*,103*
c1coc(CNc2nc3nonc3nc2NCc2ccco2)c1,73*,35,10,25,18,-3,-7,28,-15
CN(C)c1ccc(-n2cc3c(=O)n(C)c(=O)n(C)c3c2)cc1,29,-16,-14,-12,0,·,·,·,·
COc1ccc(/C=N/NC(=O)Cn2nnc3ccccc32)cc1OC,28,8,14,-7,1,·,·,·,·
Cc1ccc(NC2CCCN(C(=O)c3cn(C)c4ccccc34)C2)cc1C (stereo not drawn),80*,27,-20,-14,3,23,-12,90*,2
